Results on 28 molecules are retold here after ChEMBL document CHEMBL1811883, “The combination of 4-anilinoquinazoline and cinnamic acid: a novel mode of binding to the epidermal growth factor receptor tyrosine kinase” (Bioorg Med Chem, 2011).

One assay relates to B16-F10. In words: Antiproliferative activity against mouse B16F10 cells assessed as inhibition of serum-stimulated cell growth after 48 hrs by MTT assay. The assay is classed as functional, cell-based. The note with it: B16-F10, 48 h. The essentials:
(§1)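 Cells exposed to compound at final concentrations from 0.01 to 100 (µg/mL per text) for 48 h. MTT (5 mg/mL in PBS) added for 6 h, then 10% SDS in 0.01 N HCl for a further 4 h at 37 °C. Absorbance read at 570 nm; survival expressed relative to untreated cells.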
On the technique in general: Tetrazolium assays rely on reduction of a dye to a coloured formazan, in cell work by metabolically active cells.

The next assay relates to A549. In words: Antiproliferative activity against human A549 cells after 48 hrs by MTT assay. Type of assay: functional, cell-based. The note with it: A549, 48 h. An outline of the steps: as §1
For assay [1], the target named is Epidermal growth factor receptor (Homo sapiens, UniProt P00533). In words: Inhibition of recombinant EGFR expressed in baculovirus infected Sf9 cells after 1 hr by DELFIA/time-resolved fluorimetry assay.
Sequence of Epidermal growth factor receptor (P00533 whole entry): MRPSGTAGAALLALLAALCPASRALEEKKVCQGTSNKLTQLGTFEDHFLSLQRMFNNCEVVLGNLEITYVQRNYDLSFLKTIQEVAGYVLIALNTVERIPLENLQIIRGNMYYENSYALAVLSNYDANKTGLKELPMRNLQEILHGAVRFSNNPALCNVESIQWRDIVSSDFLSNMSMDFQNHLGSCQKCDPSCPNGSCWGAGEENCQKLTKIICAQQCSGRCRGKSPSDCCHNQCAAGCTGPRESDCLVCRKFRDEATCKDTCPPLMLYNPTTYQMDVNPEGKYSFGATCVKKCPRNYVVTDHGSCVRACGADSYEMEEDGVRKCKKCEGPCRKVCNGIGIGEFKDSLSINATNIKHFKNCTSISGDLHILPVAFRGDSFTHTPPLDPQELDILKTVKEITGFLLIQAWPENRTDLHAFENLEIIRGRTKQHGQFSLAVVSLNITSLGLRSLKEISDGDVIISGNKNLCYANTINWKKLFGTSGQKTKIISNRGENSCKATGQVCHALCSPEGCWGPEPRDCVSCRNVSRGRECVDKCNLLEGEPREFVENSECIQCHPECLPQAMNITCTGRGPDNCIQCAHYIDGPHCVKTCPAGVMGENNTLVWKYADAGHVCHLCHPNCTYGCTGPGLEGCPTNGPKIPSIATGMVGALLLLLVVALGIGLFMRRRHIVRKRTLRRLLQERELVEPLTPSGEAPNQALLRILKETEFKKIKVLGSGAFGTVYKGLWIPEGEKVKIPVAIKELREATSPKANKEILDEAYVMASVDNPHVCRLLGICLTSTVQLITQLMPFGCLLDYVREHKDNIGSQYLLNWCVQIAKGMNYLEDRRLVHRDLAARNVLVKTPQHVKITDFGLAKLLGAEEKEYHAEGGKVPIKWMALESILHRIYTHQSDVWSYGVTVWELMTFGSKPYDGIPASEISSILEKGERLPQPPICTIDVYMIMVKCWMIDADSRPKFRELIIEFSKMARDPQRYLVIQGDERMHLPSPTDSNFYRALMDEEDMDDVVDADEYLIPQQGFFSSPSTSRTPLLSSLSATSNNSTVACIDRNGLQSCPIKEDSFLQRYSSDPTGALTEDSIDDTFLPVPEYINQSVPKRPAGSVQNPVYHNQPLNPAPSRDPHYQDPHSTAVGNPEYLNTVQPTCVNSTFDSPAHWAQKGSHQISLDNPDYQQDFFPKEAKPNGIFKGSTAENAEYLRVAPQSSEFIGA
A further assay deals with A431 (Homo sapiens). In words: Antiproliferative activity against human A431 cells expressing EGFR assessed as inhibition of basal cell growth after 48 hrs by MTT assay. As to conditions: A431, 48 h.

Structures are written as SMILES. Converted amounts (≈) assume the structure as drawn.

By IC50 is commonly meant the concentration at which inhibition is half-maximal.

In the case of `O=C(/C=C/c1ccccc1)Nc1ccc2ncnc(Nc3cccc(Br)c3)c2c1`, the IC50 in the assay with B16-F10 was found to be 1.45 µg/mL (≈ 3.26 µM); in the assay on A549, 3.96 µg/mL (≈ 8.89 µM).

Take `O=C(/C=C/c1ccc(Cl)cc1)Nc1ccc2ncnc(Nc3cccc(Br)c3)c2c1`: the IC50 with B16-F10 was determined as 0.38 µg/mL (≈ 0.792 µM); in assay [1], 1.21 µM; with A549, 1.06 µg/mL (≈ 2.21 µM).

As to `O=C(/C=C/c1ccccc1Cl)Nc1ccc2ncnc(Nc3cccc(Br)c3)c2c1`, the IC50 in the assay on B16-F10 is 2 µg/mL (≈ 4.17 µM); in the assay with A549, 6.63 µg/mL (≈ 13.8 µM).

As to `O=C(/C=C/c1ccc(Br)cc1)Nc1ccc2ncnc(Nc3cccc(Br)c3)c2c1`, the IC50 was determined as 10.7 µg/mL (≈ 20.3 µM) in the assay with B16-F10 and 15.3 µg/mL (≈ 29.2 µM) in the assay on A549.

With `O=C(/C=C/c1ccccc1Br)Nc1ccc2ncnc(Nc3cccc(Br)c3)c2c1`, the IC50 in the assay with B16-F10 was 0.92 µg/mL (≈ 1.76 µM); in assay [1] it was 4.28 µM; in the assay on A549 it was 2.38 µg/mL (≈ 4.54 µM).

With `COc1ccc(/C=C/C(=O)Nc2ccc3ncnc(Nc4cccc(Br)c4)c3c2)cc1`, the figures for the IC50 (with B16-F10; in assay [1]; with A549) were 1.24 µg/mL (≈ 2.61 µM), 7.22 µM and 3.36 µg/mL (≈ 7.07 µM), respectively.

As to `COc1ccccc1/C=C/C(=O)Nc1ccc2ncnc(Nc3cccc(Br)c3)c2c1`, the IC50 is 1.28 µg/mL (≈ 2.69 µM) in the assay with B16-F10, 7.71 µM in assay [1] and 3.55 µg/mL (≈ 7.47 µM) with A549.

For the molecule `COc1cccc(/C=C/C(=O)Nc2ccc3ncnc(Nc4cccc(Br)c4)c3c2)c1`, the 50% inhibitory concentration (IC50) with B16-F10 was 0.87 µg/mL (≈ 1.83 µM); in assay [1], 6.02 µM; in the assay with A549 it was 2.05 µg/mL (≈ 4.31 µM).

As for `O=C(/C=C/c1cccs1)Nc1ccc2ncnc(Nc3cccc(Br)c3)c2c1`, the values for the IC50 in the assay on B16-F10 and with A549 were 2.51 µg/mL (≈ 5.56 µM) and 4.66 µg/mL (≈ 10.3 µM), respectively.

With `Cc1ccc(/C=C/C(=O)Nc2ccc3ncnc(Nc4cccc(Br)c4)c3c2)cc1`, the IC50 with B16-F10 worked out at 1.39 µg/mL (≈ 3.03 µM); in the assay on A549, 3.01 µg/mL (≈ 6.55 µM).

Regarding `O=C(/C=C/c1ccc([N+](=O)[O-])cc1)Nc1ccc2ncnc(Nc3cccc(Br)c3)c2c1`, the IC50 was 0.981 µg/mL (≈ 2 µM) in the assay with B16-F10, 1.34 µM in the assay with A431 (Homo sapiens), 5.16 µM in assay [1] and 1.85 µg/mL (≈ 3.77 µM) with A549.

Regarding `O=C(/C=C/c1ccccc1[N+](=O)[O-])Nc1ccc2ncnc(Nc3cccc(Br)c3)c2c1`, the IC50 in the assay with B16-F10 came out at 0.338 µg/mL (≈ 0.689 µM); with A431 (Homo sapiens) it was 0.98 µM; in assay [1] it was 1.02 µM; with A549, 0.92 µg/mL (≈ 1.88 µM).

Take `O=C(/C=C/c1ccccc1)Nc1ccc2ncnc(Nc3cccc(Cl)c3)c2c1`: the IC50 worked out at 0.68 µg/mL (≈ 1.7 µM) with B16-F10, 3.61 µM in assay [1] and 1.58 µg/mL (≈ 3.94 µM) with A549.

On to `O=C(/C=C/c1ccc(Cl)cc1)Nc1ccc2ncnc(Nc3cccc(Cl)c3)c2c1`, for which the IC50 in the assay with B16-F10 turned out to be 9.97 µg/mL (≈ 22.9 µM); with A549, 12.4 µg/mL (≈ 28.6 µM).

In the case of `O=C(/C=C/c1ccccc1Cl)Nc1ccc2ncnc(Nc3cccc(Cl)c3)c2c1`, the IC50 turned out to be 1.74 µg/mL (≈ 4 µM) in the assay on B16-F10 and 4.58 µg/mL (≈ 10.5 µM) with A549.

As for `O=C(/C=C/c1ccc(Br)cc1)Nc1ccc2ncnc(Nc3cccc(Cl)c3)c2c1`, the IC50 in the assay with B16-F10 turned out to be 0.75 µg/mL (≈ 1.56 µM); in assay [1] it was 3.49 µM; with A549, 1.86 µg/mL (≈ 3.88 µM).

Take `O=C(/C=C/c1ccccc1Br)Nc1ccc2ncnc(Nc3cccc(Cl)c3)c2c1`: the 50% inhibitory concentration (IC50) in the assay with B16-F10 worked out at 1.65 µg/mL (≈ 3.44 µM); in the assay on A549 it was 5.63 µg/mL (≈ 11.7 µM).

`COc1cccc(/C=C/C(=O)Nc2ccc3ncnc(Nc4cccc(Cl)c4)c3c2)c1`: the 50% inhibitory concentration (IC50) in the assay with B16-F10 came to 1.05 µg/mL (≈ 2.44 µM); in assay [1], 6.63 µM; with A549, 2.58 µg/mL (≈ 5.99 µM).

`O=C(/C=C/c1cccs1)Nc1ccc2ncnc(Nc3cccc(Cl)c3)c2c1`: the 50% inhibitory concentration (IC50) in the assay with B16-F10 came to 4.26 µg/mL (≈ 10.5 µM); in the assay with A549, 9.23 µg/mL (≈ 22.7 µM).

Regarding `Cc1ccc(/C=C/C(=O)Nc2ccc3ncnc(Nc4cccc(Cl)c4)c3c2)cc1`, the IC50 in the assay on B16-F10 was determined as 2.02 µg/mL (≈ 4.87 µM); in the assay with A549, 6.03 µg/mL (≈ 14.5 µM).

Consider `O=C(/C=C/c1cccc2ccccc12)Nc1ccc2ncnc(Nc3cccc(Cl)c3)c2c1`, for which the figures for the IC50 (with B16-F10; in assay [1]; in the assay with A549) were 0.671 µg/mL (≈ 1.49 µM), 2.81 µM and 1.49 µg/mL (≈ 3.3 µM), respectively.

As to `O=C(/C=C/c1ccc([N+](=O)[O-])cc1)Nc1ccc2ncnc(Nc3cccc(Cl)c3)c2c1`, the IC50 in the assay with B16-F10 was 2.05 µg/mL (≈ 4.6 µM); in the assay on A431 (Homo sapiens), 2.13 µM; in assay [1] it was 3.45 µM; in the assay on A549, 5.26 µg/mL (≈ 11.8 µM).

On to `O=C(/C=C/c1ccccc1[N+](=O)[O-])Nc1ccc2ncnc(Nc3cccc(Cl)c3)c2c1`, for which the results for the concentration for half-maximal inhibition (IC50) in the assay with B16-F10, in the assay on A431 (Homo sapiens) and in the assay on A549 were 0.3 µg/mL (≈ 0.673 µM), 0.75 µM and 0.78 µg/mL (≈ 1.75 µM), respectively.

For `O=C(/C=C/c1cccc([N+](=O)[O-])c1)Nc1ccc2ncnc(Nc3cccc(Br)c3)c2c1`, the IC50 in the assay with A431 (Homo sapiens) turned out to be 0.33 µM; in assay [1] it was 0.12 µM.

Take `O=C(/C=C/c1cccc([N+](=O)[O-])c1)Nc1ccc2ncnc(Nc3cccc(Cl)c3)c2c1`: the IC50 turned out to be 0.49 µM in the assay with A431 (Homo sapiens) and 0.19 µM in assay [1].

For the molecule `Nc1ccc2ncnc(Nc3cccc(Cl)c3)c2c1`, in the assay with A431 (Homo sapiens), the concentration for half-maximal inhibition (IC50) came to 47 µM.

`Nc1ccc2ncnc(Nc3cccc(Br)c3)c2c1`: the IC50 with A431 (Homo sapiens) came to 42 µM.

For the molecule `C#Cc1cccc(Nc2ncnc3cc(OCCOC)c(OCCOC)cc23)c1` [ERLOTINIB], in the assay with B16-F10, the IC50 was found to be 0.02 µg/mL (≈ 0.0508 µM).
